In the RNAGym collection of RNA variant scans (doi:10.1002/anie.201605470):

B1: Osa-1-4 twister ribozyme (parent)
chain: CCGCCUAACACUGCCAAUGCCGGUCCCAAGCCCGGAUAAAAGUGGAGGGGGCGG

Variants of: B1
Experiment: self-cleavage, relative activity (ratio to wild type); higher = more cleavage; co-transcriptional
Summary of the method: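 For each read, cleavage status was taken from whether upstream sequence was present. The reads came from an Oryza sativa twister ribozyme of 54 nucleotides, whose DNA template was synthesised with 97 % wild-type base and 1 % of each other base at the 48 positions downstream of the cleavage site. The template was transcribed in vitro at 37 °C for 2 h with co-transcriptional self-cleavage, and the RNA was reverse-transcribed using a template-switching oligonucleotide, PCR-amplified and deep-sequenced. Relative activity is the fraction cleaved normalised to wild type.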

Variant	self-cleavage
CCGCCUAACACGGCCAAUGCCGGUCCCAAGCCCGGAUAAAAGUGUAGGGGGCGG [G45U U12G]	0.07
CCGCCUAACACUGCCAAGGCCGGUCCCAAGCCCGGAUAAAAGUGUAGGGGGCGG [G45U U18G]	0.19
CCGCCUAACACUGCCAACGCCGGUCCCAAGCCCGGAUAAAAGUGUAGGGGGCGG [G45U U18C]	0.14
CCGCCUAACACUGCCAAAGCCGGUCCCAAGCCCGGAUAAAAGUGUAGGGGGCGG [G45U U18A]	0.14
CCGCCUACCACUGCCAAUGCCGGUCCCAAGCCCGGAUAAAAGUGGCGGGGGCGG [A46C A8C]	0.03
CCGCCUAGCACUGCCAAUGCCGGUCCCAAGCCCGGAUAAAAGUGGCGGGGGCGG [A46C A8G]	0.02
CCGCCUAUCACUGCCAAUGCCGGUCCCAAGCCCGGAUAAAAGUGGCGGGGGCGG [A46C A8U]	0.03
CCGCCUAAUACUGCCAAUGCCGGUCCCAAGCCCGGAUAAAAGUGGCGGGGGCGG [A46C C9U]	0.02
CCGCCUAAGACUGCCAAUGCCGGUCCCAAGCCCGGAUAAAAGUGGCGGGGGCGG [A46C C9G]	0.05
CCGCCUAAAACUGCCAAUGCCGGUCCCAAGCCCGGAUAAAAGUGGCGGGGGCGG [A46C C9A]	0.03
CCGCCUAACACUGCCAAUGCCGGUCCCAAGCCCGGAUAAAAGUGUAGGGAGCGG [G45U G50A]	0.12
CCGCCUAACACUGCCAAUGCCGGUCCCAAGCCCGGAUAAAAGUGUAGGGCGCGG [G45U G50C]	0.07
CCGCCUAACACUGCCAAUGCCGGUCCCAAGCCCGGAUAAAAGUGUAGGGUGCGG [G45U G50U]	0.09
CCGCCUAACACUGCCAAUGCCGGUCCCAAGCCCGGACAAAAGUGCAGGGGGCGG [G45C U37C]	0.08
CCGCCUAACACUGCCAAUGCCGGUCCCAAGCCCGGAGAAAAGUGCAGGGGGCGG [G45C U37G]	0.07
CCGCCUAACACUGCCAAUGCCGGUCCCAAGCCCGGAAAAAAGUGCAGGGGGCGG [G45C U37A]	0.05
CCGCCUAACACUGCCAAUGCCGGUCCCAAGCCCGGAUAAAAGUGUAGGGGGCGG [G45U]	0.17
CCGCCUAACACUGCCAAUGCCGGUCCCAAGCCCGGAUAAAAGUGCAGCGGGCGG [G45C G48C]	0.04
CCGCCUAACACUGCCAAUGCCGGUCCCAAGCCCGGAUAAAAGUGCAGUGGGCGG [G45C G48U]	0.02
CCGCCUAACACUGCCAAUGCCGGUCCCAAGCCCGGAUAAAAGUGCAGAGGGCGG [G45C G48A]	0.03
CCGCCUAACACUGCUAAUGCCGGUCCCAAGCCCGGAUAAAAGUGGCGGGGGCGG [A46C C15U]	0.04
CCGCCUAACACUGCAAAUGCCGGUCCCAAGCCCGGAUAAAAGUGGCGGGGGCGG [A46C C15A]	0.03
CCGCCUAACACUGCGAAUGCCGGUCCCAAGCCCGGAUAAAAGUGGCGGGGGCGG [A46C C15G]	0.04
CCGCCUAACACUGCCAAUGCCGGUCCCAAGCCCGGAUAAAAGUGCAGGUGGCGG [G45C G49U]	0.03
CCGCCUAACACUGCCAAUGCCGGUCCCAAGCCCGGAUAAAAGUGCAGGAGGCGG [G45C G49A]	0.04

Variant	self-cleavage
CCGCCUAACACUGCCAAUGCCGGUCCCAAGCCCGGAUAAAAGUGCAGGCGGCGG [G45C G49C]	0.04
CCGCCUAACACUGCCAAUGCCGGGCCCAAGCCCGGAUAAAAGUGUAGGGGGCGG [G45U U24G]	0.02
CCGCCUAACACUGCCAAUGCCGGCCCCAAGCCCGGAUAAAAGUGUAGGGGGCGG [G45U U24C]	0.04
CCGCCUAACACUGCCAAUGCCGGACCCAAGCCCGGAUAAAAGUGUAGGGGGCGG [G45U U24A]	0.04
CCGCCUAACACUGCCAAUGCGGGUCCCAAGCCCGGAUAAAAGUGGCGGGGGCGG [A46C C21G]	0.03
CCGCCUAACACUGCCAAUGCAGGUCCCAAGCCCGGAUAAAAGUGGCGGGGGCGG [A46C C21A]	0.06
CCGCCUAACACUGCCAAUGCCGGGCCCAAGCCCGGAUAAAAGUGCAGGGGGCGG [G45C U24G]	0.01
CCGCCUAACACUGCCAAUGCCGGCCCCAAGCCCGGAUAAAAGUGCAGGGGGCGG [G45C U24C]	0.02
CCGCCUAACACUGCCAAUGCCGGACCCAAGCCCGGAUAAAAGUGCAGGGGGCGG [G45C U24A]	0.04
CCGCCUCACACUGCCAAUGCCGGUCCCAAGCCCGGAUAAAAGUGGCGGGGGCGG [A46C A7C]	0.03
CCGCCUUACACUGCCAAUGCCGGUCCCAAGCCCGGAUAAAAGUGGCGGGGGCGG [A46C A7U]	0.02
CCGCCUGACACUGCCAAUGCCGGUCCCAAGCCCGGAUAAAAGUGGCGGGGGCGG [A46C A7G]	0.04
CCGCCUAACACUGCCAAUGCCGGUCCCAAGCCCGGAUAAAAGUGCAGGGGGCGA [G45C G54A]	0.08
CCGCCUAACACUGCCAAUGCCGGUCCCAAGCCCGGAUAAAAGUGCAGGGGGCGU [G45C G54U]	0.17
CCGCCUAACACUGCCAAUGCCGGUCCCAAGCCCGGAUAAAAGUGCAGGGGGCGC [G45C G54C]	0.07
CCGCCUAACACUGCCAAUGCCGGUCCCAAGCCCGGAUAAAAGAGCAGGGGGCGG [G45C U43A]	0.06
CCGCCUAACACUGCCAAUGCCGGUCCCAAGCCCGGAUAAAAGCGCAGGGGGCGG [G45C U43C]	0.06
CCGCCUAACACUGCCAAUGCCGGUCCCAAGCCCGGAUAAAAGGGCAGGGGGCGG [G45C U43G]	0.04
CCGCCUAACACUGCCAAUGCCGGUCCCAAGCCCGGAUAAAAGUGUAGAGGGCGG [G45U G48A]	0.04
CCGCCUAACACUGCCAAUGCCGGUCCCAAGCCCGGAUAAAAGUGUAGCGGGCGG [G45U G48C]	0.04
CCGCCUAACACUGCCAAUGCCGGUCCCAAGCCCGGAUAAAAGUGUAGUGGGCGG [G45U G48U]	0.04
CCGCCUAACACUGCCAAUGCCGGUCCCAAGCCCGGAUAAAAGCGUAGGGGGCGG [G45U U43C]	0.06
CCGCCUAACACUGCCAAUGCCGGUCCCAAGCCCGGAUAAAAGGGUAGGGGGCGG [G45U U43G]	0.06
CCGCCUAACACUGCCAAUGCCGGUCCCAAGCCCGGAUAAAAGAGUAGGGGGCGG [G45U U43A]	0.06
